{
  "source": "ChEMBL document CHEMBL1687823",
  "about": "“PA-824 exhibits time-dependent activity in a murine model of tuberculosis” (Antimicrob Agents Chemother, 2011)",
  "key": {"[1]": {"tested_on": "Mycobacterium tuberculosis", "experiment": "fT>MIC for >= 1 log reduction in CFU count in Mycobacterium tuberculosis H37Rv in using simulated dose of at 200 mg assessed as time during compound concentration exceeds MIC of 0.03125 ug/ml assuming 10% unbound compound concentration by one compartment human pharmacokinetic model", "type": "functional", "how_it_was_run": "(§1)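 A one-compartment PK model was fitted to human data to get median parameters. It simulated steady-state total and free concentrations for 100, 200 or 400 mg once daily, assuming 5, 7, 10 or 15% unbound drug. Free T>MIC was computed against MICs of 0.03125–0.25 µg/ml and compared with the mouse-derived T>MIC target for 1-log10 kill.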"}, "[2]": {"tested_on": "Mycobacterium tuberculosis", "experiment": "fT>MIC for >= 1 log reduction in CFU count in Mycobacterium tuberculosis H37Rv in using simulated dose of at 100 mg assessed as time during compound concentration exceeds MIC of 0.12500 ug/ml assuming 5% unbound compound concentration by one compartment human pharmacokinetic model", "type": "functional", "how_it_was_run": "as §1"}, "[3]": {"tested_on": "Mycobacterium tuberculosis", "experiment": "fT>MIC for >= 1 log reduction in CFU count in Mycobacterium tuberculosis H37Rv in using simulated dose of at 400 mg assessed as time during compound concentration exceeds MIC of 0.06250 ug/ml assuming 10% unbound compound concentration by one compartment human pharmacokinetic model", "type": "functional", "how_it_was_run": "as §1"}, "[4]": {"tested_on": "Mycobacterium tuberculosis", "experiment": "fT>MIC for >= 1 log reduction in CFU count in Mycobacterium tuberculosis H37Rv in using simulated dose of at 400 mg assessed as time during compound concentration exceeds MIC of 0.25000 ug/ml assuming 5% unbound compound concentration by one compartment human pharmacokinetic model", "type": "functional", "how_it_was_run": "(§2)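 Human steady-state simulation: one-compartment PK model fitted to patient data, chosen by AIC. Median PK parameters used to simulate total and free concentrations, assuming 5, 7, 10 or 15% unbound, for 100, 200 and 400 mg once daily. Free levels compared with MICs of 0.03125 to 0.25 µg/ml to give %T>MIC; T>MIC is the cumulative percentage of the dosing interval above MIC.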"}, "[5]": {"experiment": "Tmax in BALB/c mouse up to 1456 mg/kg, po administered as single dose", "type": "ADME, organism-based", "parameters": "route oral", "conditions": "in vivo", "how_it_was_run": "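Uninfected 6-week female BALB/c mice received single oral gavage doses of 3–1,458 mg/kg as a cyclodextrin-micelle suspension. Three mice per time point were bled by cardiac puncture under isoflurane at 0.5–120 h. Serum levels were measured by validated HPLC-UV (standards 0.20–50 µg/ml).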"}, "[6]": {"tested_on": "Mycobacterium tuberculosis", "experiment": "fT>MIC for >= 1 log reduction in CFU count in Mycobacterium tuberculosis H37Rv in using simulated dose of at 400 mg assessed as time during compound concentration exceeds MIC of 0.12500 ug/ml assuming 10% unbound compound concentration by one compartment human pharmacokinetic model", "type": "functional", "how_it_was_run": "as §2"}, "[7]": {"tested_on": "Mycobacterium tuberculosis", "experiment": "fT>MIC for >= 1 log reduction in CFU count in Mycobacterium tuberculosis H37Rv in using simulated dose of at 400 mg assessed as time during compound concentration exceeds MIC of 0.25000 ug/ml assuming 7% unbound compound concentration by one compartment human pharmacokinetic model", "type": "functional", "how_it_was_run": "as §2"}, "[8]": {"tested_on": "Mycobacterium tuberculosis", "experiment": "fT>MIC for >= 1 log reduction in CFU count in Mycobacterium tuberculosis H37Rv in using simulated dose of at 200 mg assessed as time during compound concentration exceeds MIC of 0.12500 ug/ml assuming 10% unbound compound concentration by one compartment human pharmacokinetic model", "type": "functional", "how_it_was_run": "as §1"}, "[9]": {"tested_on": "Mycobacterium tuberculosis", "experiment": "fT>MIC for >= 1 log reduction in CFU count in Mycobacterium tuberculosis H37Rv in using simulated dose of at 400 mg assessed as time during compound concentration exceeds MIC of 0.12500 ug/ml assuming 7% unbound compound concentration by one compartment human pharmacokinetic model", "type": "functional", "how_it_was_run": "as §2"}, "[10]": {"tested_on": "Mycobacterium tuberculosis", "experiment": "fT>MIC for >= 1 log reduction in CFU count in Mycobacterium tuberculosis H37Rv in using simulated dose of at 200 mg assessed as time during compound concentration exceeds MIC of 0.06250 ug/ml assuming 15% unbound compound concentration by one compartment human pharmacokinetic model", "type": "functional", "how_it_was_run": "as §1"}, "[11]": {"tested_on": "Mycobacterium tuberculosis", "experiment": "fT>MIC for >= 1 log reduction in CFU count in Mycobacterium tuberculosis H37Rv in using simulated dose of at 400 mg assessed as time during compound concentration exceeds MIC of 0.03125 ug/ml assuming 5% unbound compound concentration by one compartment human pharmacokinetic model", "type": "functional", "how_it_was_run": "as §1"}, "[12]": {"tested_on": "Mycobacterium tuberculosis", "experiment": "fT>MIC for >= 1 log reduction in CFU count in Mycobacterium tuberculosis H37Rv in using simulated dose of at 100 mg assessed as time during compound concentration exceeds MIC of 0.03125 ug/ml assuming 15% unbound compound concentration by one compartment human pharmacokinetic model", "type": "functional", "how_it_was_run": "as §1"}, "[13]": {"experiment": "AUC (0 to t) in mouse at 100 or 50 mg/kg, po administered as single dose", "type": "ADME, organism-based", "parameters": "dose 50 mg/kg, route oral", "conditions": "plasma"}, "[14]": {"tested_on": "Mycobacterium tuberculosis", "experiment": "fT>MIC for >= 1 log reduction in CFU count in Mycobacterium tuberculosis H37Rv in using simulated dose of at 400 mg assessed as time during compound concentration exceeds MIC of 0.25000 ug/ml assuming 15% unbound compound concentration by one compartment human pharmacokinetic model", "type": "functional", "how_it_was_run": "as §2"}, "[15]": {"tested_on": "Mycobacterium tuberculosis", "experiment": "fT>MIC for >= 1 log reduction in CFU count in Mycobacterium tuberculosis H37Rv in using simulated dose of at 100 mg assessed as time during compound concentration exceeds MIC of 0.06250 ug/ml assuming 5% unbound compound concentration by one compartment human pharmacokinetic model", "type": "functional", "how_it_was_run": "as §1"}, "[16]": {"tested_on": "Mycobacterium tuberculosis", "experiment": "fT>MIC for >= 1 log reduction in CFU count in Mycobacterium tuberculosis H37Rv in using simulated dose of at 200 mg assessed as time during compound concentration exceeds MIC of 0.03125 ug/ml assuming 5% unbound compound concentration by one compartment human pharmacokinetic model", "type": "functional", "how_it_was_run": "as §1"}, "[17]": {"tested_on": "Mycobacterium tuberculosis", "experiment": "fT>MIC for >= 1 log reduction in CFU count in Mycobacterium tuberculosis H37Rv in using simulated dose of at 200 mg assessed as time during compound concentration exceeds MIC of 0.06250 ug/ml assuming 7% unbound compound concentration by one compartment human pharmacokinetic model", "type": "functional", "how_it_was_run": "as §1"}, "[18]": {"tested_on": "Mycobacterium tuberculosis", "experiment": "Antitubercular activity against Mycobacterium tuberculosis H37Rv infected in BALB/c mouse at 12.5 mg/kg, po for 5 days relative to control", "type": "functional, organism-based", "parameters": "dose 12.5 mg/kg"}, "[19]": {"tested_on": "Mycobacterium tuberculosis", "experiment": "fT>MIC for >= 1 log reduction in CFU count in Mycobacterium tuberculosis H37Rv in using simulated dose of at 100 mg assessed as time during compound concentration exceeds MIC of 0.03125 ug/ml assuming 10% unbound compound concentration by one compartment human pharmacokinetic model", "type": "functional", "how_it_was_run": "as §1"}, "[20]": {"tested_on": "Mycobacterium tuberculosis", "experiment": "fT>MIC for >= 1 log reduction in CFU count in Mycobacterium tuberculosis H37Rv in using simulated dose of at 400 mg assessed as time during compound concentration exceeds MIC of 0.03125 ug/ml assuming 7% unbound compound concentration by one compartment human pharmacokinetic model", "type": "functional", "how_it_was_run": "as §1"}, "[21]": {"experiment": "Cmax in mouse at 100 or 50 mg/kg, po administered as single dose", "type": "ADME, organism-based", "parameters": "dose 50 mg/kg, route oral", "conditions": "in vivo"}, "[22]": {"tested_on": "Mycobacterium tuberculosis", "experiment": "fT>MIC for >= 1 log reduction in CFU count in Mycobacterium tuberculosis H37Rv in using simulated dose of at 400 mg assessed as time during compound concentration exceeds MIC of 0.06250 ug/ml assuming 5% unbound compound concentration by one compartment human pharmacokinetic model", "type": "functional", "how_it_was_run": "as §2"}},
  "note": "Activity calls are given as the source filed them. No cut-off for these calls is given here.",
  "data": [
    {"smiles": "O=[N+]([O-])c1cn2c(n1)OC[C@@H](OCc1ccc(OC(F)(F)F)cc1)C2", "note": "[PRETOMANID]", "values": [
      {"measurement": "fT>MIC", "setting": "[1]", "value": 100, "unit": "%"},
      {"measurement": "fT>MIC", "setting": "[2]", "value": 0, "unit": "%"},
      {"measurement": "fT>MIC", "setting": "[3]", "value": 100, "unit": "%"},
      {"measurement": "fT>MIC", "setting": "[4]", "value": 0, "unit": "%"},
      {"measurement": "Tmax", "setting": "[5]", "value": 4, "unit": "h"},
      {"measurement": "fT>MIC", "setting": "[6]", "value": 100, "unit": "%"},
      {"measurement": "fT>MIC", "setting": "[7]", "value": 4, "unit": "%"},
      {"measurement": "fT>MIC", "setting": "[8]", "value": 46, "unit": "%"},
      {"measurement": "fT>MIC", "setting": "[9]", "value": 67, "unit": "%"},
      {"measurement": "fT>MIC", "setting": "[10]", "value": 100, "unit": "%"},
      {"measurement": "fT>MIC", "setting": "[11]", "value": 100, "unit": "%"},
      {"measurement": "fT>MIC", "setting": "[12]", "value": 100, "unit": "%"},
      {"measurement": "AUC(0-t)", "setting": "[13]", "value": 70400, "unit": "ng·h/mL"},
      {"measurement": "fT>MIC", "setting": "[14]", "value": 67, "unit": "%"},
      {"measurement": "fT>MIC", "setting": "[15]", "value": 0, "unit": "%"},
      {"measurement": "fT>MIC", "setting": "[16]", "value": 100, "unit": "%"},
      {"measurement": "fT>MIC", "setting": "[17]", "value": 67, "unit": "%"},
      {"measurement": "Activity", "setting": "[18]", "value": "Active"},
      {"measurement": "fT>MIC", "setting": "[19]", "value": 100, "unit": "%"},
      {"measurement": "fT>MIC", "setting": "[20]", "value": 100, "unit": "%"},
      {"measurement": "Cmax", "setting": "[21]", "value": 3800, "unit": "ng/mL"},
      {"measurement": "fT>MIC", "setting": "[22]", "value": 100, "unit": "%"}
    ]}
  ]
}
